Target: heparin-stabilized human rhSkin β-tryptase (Homo sapiens, UniProt P20231)
Assay: β-tryptase enzyme inhibition assay
Assay type: biochemical
Outline: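 Heparin-stabilized recombinant human skin β-tryptase in 50 mM Tris-HCl, pH 7.4, run in a high-throughput format. Activity was read as release of free AMC from the cleaved Gly-Pro-Arg-AMC peptide substrate. Inhibition mode was assessed by Dixon plots (1/v against inhibitor concentration) at substrate 25, 50, 75, 100, 150 and 200 μM.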

heparin-stabilized human rhSkin β-tryptase, sequence (P20231 31-275): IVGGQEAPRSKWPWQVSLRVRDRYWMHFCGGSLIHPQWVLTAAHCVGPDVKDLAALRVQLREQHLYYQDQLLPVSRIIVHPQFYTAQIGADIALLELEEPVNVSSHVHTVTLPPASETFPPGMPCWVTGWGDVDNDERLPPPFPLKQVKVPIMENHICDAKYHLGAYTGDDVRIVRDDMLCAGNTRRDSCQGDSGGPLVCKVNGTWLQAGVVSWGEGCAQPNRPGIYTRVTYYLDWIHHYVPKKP

With `C[C@H](NC(=O)CNC(=O)CCC(=O)N/N=C/c1cc(/C=N/NC(=O)CCC(=O)NCC(=O)N[C@@H](C)C(=O)N[C@@H](Cc2ccccc2)C(=O)N[C@@H](CCC(=O)O)C(N)=O)cc(/C=N/NC(=O)CCC(=O)NCC(=O)N[C@@H](C)C(=O)N[C@@H](Cc2ccccc2)C(=O)N[C@@H](CCC(=O)O)C(N)=O)c1)C(=O)N[C@@H](Cc1ccccc1)C(=O)N[C@@H](CCC(=O)O)C(N)=O` [5(E)3] as the molecule, how does the “inhibition of β-tryptase (in words)” value read?
Its value is “no inhibition of β-tryptase at all”.

— publication PMC5644118 (Chemical Science, 2014)
